Experimental data taken from ChEMBL document CHEMBL1129481, “Interactions of flavonoids and other phytochemicals with adenosine receptors” (J Med Chem, 1996).

Experiments:
[1] = target: T1, Adenosine receptor A3 (Homo sapiens) (UniProt P0DMS8); experiment: Displacement of specific [125I]AB-MECA binding from human Adenosine A3 receptor expressed in HEK293 cells; assay type: cell-based; parameters: concentration or dose not given beside the values
T1 sequence (whole entry): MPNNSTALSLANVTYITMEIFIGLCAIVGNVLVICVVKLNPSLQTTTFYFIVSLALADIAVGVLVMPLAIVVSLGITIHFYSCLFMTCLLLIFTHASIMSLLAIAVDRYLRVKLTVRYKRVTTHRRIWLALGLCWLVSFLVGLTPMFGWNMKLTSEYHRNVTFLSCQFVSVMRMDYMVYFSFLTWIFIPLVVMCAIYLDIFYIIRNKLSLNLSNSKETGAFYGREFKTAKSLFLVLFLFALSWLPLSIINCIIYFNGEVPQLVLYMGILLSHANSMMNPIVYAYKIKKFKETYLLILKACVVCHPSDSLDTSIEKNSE
Method in brief: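 Membranes came from HEK-293 cells stably expressing human A3. Binding used Mg2+-free 50 mM Tris with 1 mM EDTA, pH 8.0, and 0.3 nM final [125I]AB-MECA. Compounds came from DMSO stock, ≤1% final. Duplicates ran 1 h at 37 or 25 °C, then filtration and γ-counting. Nonspecific binding was set with 100 μM (R)-PIA.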

[2] = target: Adenosine receptor A2a (Rattus norvegicus) (UniProt P30543); experiment: Displacement of [3H]-CGS- 21680 from Adenosine A2A receptor in rat striatal membranes at 10e-4 M; assay type: cell membranes; details: Membrane
Adenosine receptor A2a (Rattus norvegicus), sequence (P30543 whole entry): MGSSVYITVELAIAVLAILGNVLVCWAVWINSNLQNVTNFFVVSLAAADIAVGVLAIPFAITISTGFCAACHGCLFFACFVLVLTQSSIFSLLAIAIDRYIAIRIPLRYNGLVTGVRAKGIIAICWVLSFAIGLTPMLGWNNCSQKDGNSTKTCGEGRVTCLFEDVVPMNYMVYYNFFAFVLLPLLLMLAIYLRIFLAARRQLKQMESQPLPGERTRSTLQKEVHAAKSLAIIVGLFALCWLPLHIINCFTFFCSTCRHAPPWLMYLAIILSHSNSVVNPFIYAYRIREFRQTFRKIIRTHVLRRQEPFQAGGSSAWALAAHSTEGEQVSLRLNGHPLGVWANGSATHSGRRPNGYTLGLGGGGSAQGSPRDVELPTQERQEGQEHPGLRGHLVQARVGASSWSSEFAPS
Method in brief: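 Rat striatal membranes were prepared with adenosine deaminase (3 units/mL), including a 30 min step at 30 °C. The enzyme was kept during the [3H]CGS 21680 incubation.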

Adenosine receptor A3 = target: T2, Adenosine receptor A3 (Homo sapiens, UniProt P0DMS8); experiment: Displacement of [125I]AB-MECA binding to human Adenosine A3 receptor expressed in HEK293 cells; assay type: cell-based
T2 sequence (P0DMS8 whole entry): T1 sequence (whole entry)
Method in brief: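 Membranes came from HEK-293 cells stably expressing human A3. Compounds came from DMSO stock, ≤1% final. Duplicates ran 1 h at 37 or 25 °C, then filtration and γ-counting. Nonspecific binding was set with 100 μM (R)-PIA.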

Adenosine receptor A1 = target: T3, Adenosine receptor A1 (Rattus norvegicus, UniProt P25099); experiment: Displacement of specific [3H]PIA binding from adenosine A1 receptor in rat brain membranes.; assay type: cell membranes
T3 sequence (P25099 whole entry): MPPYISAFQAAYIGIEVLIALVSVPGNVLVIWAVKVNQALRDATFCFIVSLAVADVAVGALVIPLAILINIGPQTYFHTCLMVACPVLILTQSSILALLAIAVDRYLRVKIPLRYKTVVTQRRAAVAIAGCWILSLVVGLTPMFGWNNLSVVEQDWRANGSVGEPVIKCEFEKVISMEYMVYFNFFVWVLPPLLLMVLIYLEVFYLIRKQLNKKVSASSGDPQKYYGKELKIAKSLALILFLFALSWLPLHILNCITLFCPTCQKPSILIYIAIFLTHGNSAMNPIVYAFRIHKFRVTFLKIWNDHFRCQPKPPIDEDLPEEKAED
Method in brief: (§1)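 Rat cortical membranes were pretreated with adenosine deaminase (3 units/mL) for 30 min at 30 °C during preparation. The enzyme was also present during incubation with [3H]-(R)-PIA. Ki values were derived from displacement of specific binding.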

Adenosine receptor A2a = Adenosine receptor A2a (Rattus norvegicus, UniProt P30543); experiment: Affinity at Adenosine A2A receptor in rat striatal membranes by [3H]- CGS 21680 displacement.; assay type: cell membranes, Striatum, Membrane
Adenosine receptor A2a, sequence (P30543 whole entry): as the sequence (P30543 whole entry) above
Method in brief: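 Rat striatal membranes were prepared with adenosine deaminase (3 units/mL), including a 30 min step at 30 °C.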

[3] = target: T4, Adenosine receptor A1 (Rattus norvegicus) (UniProt P25099); experiment: Displacement of [3H]PIA from Adenosine A1 receptor in rat brain membranes; assay type: cell membranes; method in brief: as §1
T4 sequence (whole entry): T3 sequence (P25099 whole entry)

Row | Displacement [1] [%] | SMILES | other results
1 | < 10 | COC1C=CC23c4cc5c(cc4C[N+](C)(CC2OC(C)=O)C3C1)OCO5 (stereo not given) | Displacement [2]: < 10%
2 | 12 | O=c1cc(-c2ccccc2)oc2ccc3ccccc3c12 | Displacement [2]: < 10%
3 | 19 | CCn1c2c(c3cc4c(cc3c1=O)OCO4)C(=O)CCC2 | 
4 | < 10 | COc1cc2c3c(c1)c1cc4c(cc1c(=O)n3CC2)OCO4 | Displacement [2]: < 10%
5 |  | COc1cc(O)c2c(c1)OC(c1ccc(O)cc1)CC2=O (stereo not given) | Ki (Adenosine receptor A3): 3.4 µM; Ki (Adenosine receptor A1): 8.18 µM; Ki (Adenosine receptor A2a): 35.6 µM
6 | 71 | O=c1cc(-c2ccccc2)oc2c1ccc1ccccc12 | 
7 |  | COc1ccc2c(=O)c(O)c(-c3ccc(O)c(O)c3)oc2c1 | Ki (Adenosine receptor A3): 1.38 µM
8 | 63 | COc1c(O)cc2oc(-c3ccc(O)cc3)cc(=O)c2c1O | 
9 | 41 | O=c1cc(-c2ccccc2)oc2cc(O)ccc12 | 
10 |  | Cc1ccc(-c2cc(=O)c3c(C)c(C)c(C)cc3o2)cc1 | Ki (Adenosine receptor A3): 4.48 µM; Ki (Adenosine receptor A1): 1.29 µM
11 |  | O=C1c2c(O)cc(O)cc2OC(c2ccc(O)c(O)c2)C1O (racemic) | Displacement [3]: < 10%
12 | 52 | O=C1c2ccccc2-c2cc3c(cc21)OCO3 | 
13 | 32 | COc1ccc(-c2cc(=O)c3ccc(O)cc3o2)cc1OC | 
14 | 20 | O=c1c(-c2ccc(O)cc2)coc2cc(O)cc(O)c12 | 
15 | 63 | COc1cc2c(c(O)c1OC)c(=O)c1ccccc1n2C | 
16 | < 10 | O=C1c2cc(O)c(O)cc2C2c3ccc(O)c(O)c3OCC12O (stereo not given) | Displacement [2]: 28%
17 | 63 | O=c1cc(-c2ccc(O)cc2)oc2cc(O)cc(O)c12 | 
18 | 47 | O=c1cc(-c2ccccc2)oc2cccc(O)c12 | 
19 | 69 | COc1ccc(-c2cc(=O)c3c(O)cc(OC)cc3o2)cc1 | Displacement [2]: < 10%; Displacement [3]: < 10%
20 | < 10 | COc1cc2c3c(oc(=O)c2cc1OC)CCCC3=O | 
21 |  | COc1cc(OC)c2c(=O)c(OC)c(-c3cc(OC)c(OC)c(OC)c3)oc2c1 | Displacement [3]: < 10%
